These results are taken from PubChem BioAssay.

The nature of test [1]: hit retest on RPL19A-GFP reporter strain – cell-based, S. cerevisiae, flow cytometry, cherry picks, mother/daughter gates, confirmation (AID 2270;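 active = GFP response below 50% of the DMSO control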). The conditions noted are these: 3 h, at 10 µM, stronger effect = lower value, 100 = same GFP as DMSO wells. For orientation: Flow cytometry measures light scatter and fluorescence of single cells or particles in a stream.
Test [2] in a line: yeast TOR pathway reporter LAP4-GFP change – cell-based, cherry picks, flow cytometry, mother/daughter gates, confirmation (AID 2271;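 active = GFP response above 150% of the DMSO control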;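 note: ratio of sample to DMSO plate mean so 100% equals DMSO level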). The conditions noted are these: S. cerevisiae LAP4-GFP strain, 3 h, at 10 µM, stronger effect = higher value, 100 means same as DMSO control. The procedure, abridged: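 System: GFP-fusion yeast strain | Input: Yeast cells seeded at OD600 of 0.2 | Technique: HT flow cytometry, GFP fluorescence channel | Read-out: % GFP response vs DMSO | Dosing: Single test-compound dose, 10 µM final | Controls: Positive rapamycin (400 ng/mL), negative DMSO | Times: 3 h treatment at 30 °C with rotation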

Test [3] can be described thus: TOR pathway reporter MEP2-GFP, retest of hits – S. cerevisiae, flow cytometry GFP, cherry picks, confirmation (AID 2272;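 active = GFP response above 150% of the DMSO control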;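 note: ratio of well signal to plate DMSO mean so 100% equals DMSO level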). Particulars: S. cerevisiae MEP2-GFP strain, 3 h, at 10 µM, stronger effect = higher value.
Test [4] in a line: yeast AGP1-GFP fluorescence change, single-dose – cell-based, flow cytometry, S. cerevisiae, cherry picks, confirmation (AID 2273).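 Note: median GFP channel fluorescence over the whole cell population gate.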 Particulars: S. cerevisiae AGP1-GFP strain, 3 h, at 10 µM.
Test [5] in a line: TOR pathway CIT2 reporter hit retest – S. cerevisiae, GFP fusion, cherry picks, mother/daughter gates, confirmation (AID 2274). The conditions noted are these: S. cerevisiae CIT2-GFP strain, flow cytometry, 3 h, at 10 µM, stronger effect = higher value.
[6] abbreviates: measured here: daughter cell gate.
Where [7] appears, read: measured here: mother cell gate.
Where [8] appears, read: measured here: daughter cell gate response.
Setting [9] is: measured here: mother cell gate response.

The source made the active and inactive calls.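 Rule for the calls, unless noted: active = GFP response above 150% of the DMSO level; inconclusive = fewer than 70 events counted for a yeast strain; inactive = the rest.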

In the case of `O=C(Nc1nc(-c2ccccc2Cl)cs1)c1cccnc1`, the GFP response vs DMSO in test [1] was 100% (inactive); in test [1] (setting [6]), 94.7%; in test [1] (setting [7]), 99.2%; in test [3], 100% (inactive). Moreover, the GFP response relative to DMSO in test [2] is 97.4% (inactive); in test [2] (setting [8]), 95.6%; in test [2] (setting [9]), 99.3%. Moreover, the GFP response, % of DMSO in test [4] is 89.1% (inactive); in test [5], 99.1% (inactive); in test [5] (setting [6]) it was 94.8%; in test [5] (setting [7]) it was 97.7%.

As to `COC(=O)c1ccc(N2C(=O)CC(Sc3n[nH]c(C)n3)C2=O)cc1` (configuration not stated), the GFP response vs DMSO was 101% (inactive) in test [1], 103% in test [1] (setting [6]), 98% in test [1] (setting [7]) and 108% (inactive) in test [3]. For the same molecule, the GFP response relative to DMSO was 128% (inactive) in test [2], 130% in test [2] (setting [8]) and 131% in test [2] (setting [9]). Moreover, the GFP response, % of DMSO in test [4] is 101% (inactive); in test [5] it was 106% (inactive); in test [5] (setting [6]) it was 108%; in test [5] (setting [7]) it was 103%.

With `O=C(/C(=C/O)N=Nc1ccc(Cl)cc1)c1ccncc1`, the GFP response vs DMSO is 101% (inactive) in test [1], 99.3% in test [1] (setting [6]), 98.8% in test [1] (setting [7]) and 132% (inactive) in test [3]. The GFP response relative to DMSO is 111% (inactive) in test [2], 101% in test [2] (setting [8]) and 115% in test [2] (setting [9]). Moreover, the GFP response, % of DMSO in test [4] was 101% (inactive); in test [5], 90.3% (inactive); in test [5] (setting [6]), 88.7%; in test [5] (setting [7]) it was 88.2%.

As for `CCNC(=O)/C(C#N)=C/c1c(N2CC(C)OC(C)C2)nc2ccccn2c1=O` (configuration not stated), the GFP response vs DMSO in test [1] was 97.8% (inactive); in test [1] (setting [6]) it was 99.3%; in test [1] (setting [7]) it was 98.1%; in test [3], 99% (inactive). Moreover, the GFP response relative to DMSO in test [2] is 99.5% (inactive); in test [2] (setting [8]), 102%; in test [2] (setting [9]), 99.4%. The GFP response, % of DMSO in test [4] was 106% (inactive); in test [5] it was 103% (inactive); in test [5] (setting [6]), 103%; in test [5] (setting [7]), 104%.

For the molecule `CCOC(=O)Cc1csc(NC(=O)c2sc3nc4c(C)cc(C)cc4cc3c2N)n1`, the GFP response vs DMSO was 104% (inactive) in test [1], 96.7% in test [1] (setting [6]), 97.7% in test [1] (setting [7]) and 109% (inactive) in test [3]. Besides, the GFP response relative to DMSO in test [2] was 84.2% (inactive); in test [2] (setting [8]) it was 89.5%; in test [2] (setting [9]), 92.1%. Moreover, the GFP response, % of DMSO in test [4] was 97.2% (inactive); in test [5], 115% (inactive); in test [5] (setting [6]), 110%; in test [5] (setting [7]), 118%.

As for `O=C(NCc1ccccn1)c1cc(-c2ccc(Cl)cc2)oc1C(F)(F)F`, the GFP response vs DMSO in test [1] was 99.5% (inactive); in test [1] (setting [6]), 98.4%; in test [1] (setting [7]) it was 99.8%; in test [3], 100% (inactive). Besides, the GFP response relative to DMSO in test [2] was 103% (inactive); in test [2] (setting [8]) it was 106%; in test [2] (setting [9]) it was 102%. The GFP response, % of DMSO in test [4] is 99.4% (inactive); in test [5] it was 102% (inactive); in test [5] (setting [6]), 98.1%; in test [5] (setting [7]) it was 101%.

Consider `CNc1cc(CSC)nc(SCc2ccc(Cl)cc2Cl)n1`, for which the GFP response vs DMSO was 93.5% (inactive) in test [1], 88.6% in test [1] (setting [6]), 96.1% in test [1] (setting [7]) and 102% (inactive) in test [3]. Besides, the results for the GFP response relative to DMSO in test [2], in test [2] (setting [8]) and in test [2] (setting [9]) were 125% (inactive), 118% and 131%, respectively. Also, the GFP response, % of DMSO in test [4] was 90.4% (inactive); in test [5], 88.3% (inactive); in test [5] (setting [6]), 86.2%; in test [5] (setting [7]), 89%.

For `COc1ccc(/C=C/C(=O)c2ccc(Cl)cc2)c(OC)c1`, the GFP response vs DMSO is 97.6% (inactive) in test [1], 98.9% in test [1] (setting [6]), 96.1% in test [1] (setting [7]) and 100% (inactive) in test [3]. For the same molecule, the GFP response relative to DMSO in test [2] is 104% (inactive); in test [2] (setting [8]) it was 102%; in test [2] (setting [9]) it was 106%. Besides, the GFP response, % of DMSO in test [4] is 90.2% (inactive); in test [5], 99.7% (inactive); in test [5] (setting [6]), 99.1%; in test [5] (setting [7]), 97.3%.

As for `N=c1ccn(CC(=O)c2ccc(-c3ccccc3)cc2)cc1`, the GFP response vs DMSO was 99.7% (inactive) in test [1], 99.3% in test [1] (setting [6]), 98.8% in test [1] (setting [7]) and 104% (inactive) in test [3]. The GFP response relative to DMSO in test [2] was 96.5% (inactive); in test [2] (setting [8]), 93.6%; in test [2] (setting [9]), 99.5%. The GFP response, % of DMSO was 92.1% (inactive) in test [4], 96.4% (inactive) in test [5], 96.4% in test [5] (setting [6]) and 95.6% in test [5] (setting [7]).

With `O=C1Nc2ccccc2/C1=C\C(=O)c1ccccc1`, the GFP response vs DMSO is 99% (inactive) in test [1], 96.4% in test [1] (setting [6]), 91.9% in test [1] (setting [7]) and 128% (inactive) in test [3]. Moreover, the GFP response relative to DMSO was 228% (active) in test [2], 180% in test [2] (setting [8]) and 236% in test [2] (setting [9]). Moreover, the GFP response, % of DMSO in test [4] is 103% (inactive); in test [5], 109% (inactive); in test [5] (setting [6]), 110%; in test [5] (setting [7]) it was 104%.

For the molecule `Cc1ccc(NC(=O)c2ccccc2)cc1`, the GFP response vs DMSO in test [1] was 100% (inactive); in test [1] (setting [6]), 99%; in test [1] (setting [7]) it was 100%; in test [3], 100% (inactive). The figures for the GFP response relative to DMSO in test [2], in test [2] (setting [8]) and in test [2] (setting [9]) were 98.7% (inactive), 100% and 100%, respectively. Further, the GFP response, % of DMSO in test [4] was 91.5% (inactive); in test [5], 96.5% (inactive); in test [5] (setting [6]) it was 96.5%; in test [5] (setting [7]) it was 93.4%.

Take `NC1=NC(=O)C(CC(=O)c2ccc(Cl)cc2)S1` (configuration not stated): the GFP response vs DMSO is 99.9% (inactive) in test [1], 100% in test [1] (setting [6]), 99.8% in test [1] (setting [7]) and 102% (inactive) in test [3]. Also, the GFP response relative to DMSO is 106% (inactive) in test [2], 99.3% in test [2] (setting [8]) and 107% in test [2] (setting [9]). The GFP response, % of DMSO in test [4] is 96.7% (inactive); in test [5], 96.4% (inactive); in test [5] (setting [6]), 96.4%; in test [5] (setting [7]), 94.5%.

Regarding `COc1ccc(-c2nn(-c3ccccc3)cc2C(=O)N/N=C/c2ccc([N+](=O)[O-])o2)cc1`, the GFP response vs DMSO in test [1] is 103% (inactive); in test [1] (setting [6]) it was 103%; in test [1] (setting [7]), 103%; in test [3] it was 100% (inactive). Also, the GFP response relative to DMSO is 84.2% (inactive) in test [2], 92.5% in test [2] (setting [8]) and 92.1% in test [2] (setting [9]). For the same molecule, the GFP response, % of DMSO in test [4] is 96.7% (inactive); in test [5] it was 113% (inactive); in test [5] (setting [6]), 110%; in test [5] (setting [7]) it was 115%.

Turning to `Fc1ccccc1-c1nc(NCCCN2CCOCC2)c2ccccc2n1`, the GFP response vs DMSO in test [1] is 94.4% (inactive); in test [1] (setting [6]) it was 93.6%; in test [1] (setting [7]), 95.6%; in test [3], 96.2% (inactive). Besides, the GFP response relative to DMSO in test [2] was 101% (inactive); in test [2] (setting [8]), 99.2%; in test [2] (setting [9]), 98.3%. In addition, the GFP response, % of DMSO is 98.5% (inactive) in test [4], 96.9% (inactive) in test [5], 97.2% in test [5] (setting [6]) and 97.3% in test [5] (setting [7]).

Regarding `COc1cccc(/C=C2\C(=O)N(c3cccc(C)c3)C(=O)c3ccccc32)c1`, the GFP response vs DMSO in test [1] is 96% (inactive); in test [1] (setting [6]), 92%; in test [1] (setting [7]), 92.8%; in test [3], 98.8% (inactive). The GFP response relative to DMSO in test [2] is 168% (active); in test [2] (setting [8]), 145%; in test [2] (setting [9]) it was 180%. The GFP response, % of DMSO in test [4] was 104% (inactive); in test [5] it was 79.7% (inactive); in test [5] (setting [6]), 84.1%; in test [5] (setting [7]) it was 71.8%.

Consider `O=S(=O)(c1cccc(C(F)(F)F)c1)c1ccc(O)cn1`, for which the GFP response vs DMSO in test [1] is 98.8% (inactive); in test [1] (setting [6]) it was 99.4%; in test [1] (setting [7]), 98.5%; in test [3], 100% (inactive). Moreover, the GFP response relative to DMSO is 96.7% (inactive) in test [2], 99.2% in test [2] (setting [8]) and 95.1% in test [2] (setting [9]). Also, the GFP response, % of DMSO in test [4] was 94.7% (inactive); in test [5], 104% (inactive); in test [5] (setting [6]), 106%; in test [5] (setting [7]), 103%.

As to `O=C1c2ccccc2C(=O)C2OC12` (configuration not stated), the GFP response vs DMSO in test [1] is 101% (inactive); in test [1] (setting [6]), 99.6%; in test [1] (setting [7]), 88.1%; in test [3] it was 226% (active). Further, the GFP response relative to DMSO in test [2] was 218% (active); in test [2] (setting [8]), 179%; in test [2] (setting [9]), 201%. Moreover, the GFP response, % of DMSO is 133% (inactive) in test [4], 101% (inactive) in test [5], 100% in test [5] (setting [6]) and 85.8% in test [5] (setting [7]).
